# Data reported in ChEMBL document CHEMBL1154465, “Structure-activity relationships in the acronycine and benzo[b]acronycine series: role of the pyran ring” (Eur J Med Chem, 2008).
# Key:
# [1] = Cytotoxicity against human KB3-1 cells after 96 hrs by microculture tetrazolium assay; assay type: functional, cell-based; conditions: KB 3-1, 96 h
# Method in brief: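 KB-3-1 cells grown in DMEM with 10% fetal calf serum, 2 mM L-glutamine, penicillin, streptomycin and 10 mM HEPES (pH 7.4). Exposed to graded drug concentrations (nine serial dilutions, triplicate) for four doubling times (96 h). Viability read by microculture tetrazolium assay; IC50 reported.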
# L1210 = assay: Cytotoxicity against mouse L1210 cells after 48 hrs by microculture tetrazolium assay; assay type: functional, cell-based; conditions: L1210, 48 h
# Method in brief: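 L1210 cells maintained in RPMI 1640 plus 10% fetal calf serum, 2 mM L-glutamine, penicillin, streptomycin and 10 mM HEPES (pH 7.4). Drug exposure at nine serial dilutions in triplicate for four doubling times (48 h). Microculture tetrazolium read-out; results given as IC50.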
Compound,IC50 [1],IC50 (L1210)
COc1cc(OC)c2c(=O)c3ccccc3n(C)c2c1CO,34.1 µM,23.9 µM
COc1ccc2c(=O)c3cc4ccccc4cc3n(C)c2c1CO,22.5 µM,34.6 µM
COc1ccc2c(=O)c3ccccc3n(C)c2c1COC(C)=O,,24 µM
COc1cc(OC(C)(C)COC(C)=O)c(COC(C)=O)c2c1c(=O)c1cc3ccccc3cc1n2C,4.9 µM,3 µM
COc1cc(OC(C)(C)CO)c(CO)c2c1c(=O)c1cc3ccccc3cc1n2C,26.2 µM,1.3 µM
COc1cc2c(c3c1c(=O)c1cc4ccccc4cc1n3C)[C@@H](OC(C)=O)[C@@H](OC(C)=O)C(C)(C)O2 (relative stereo),0.095 µM,
COc1cc(OC)c2c(=O)c3ccccc3n(C)c2c1COC(C)=O,17.7 µM,39.9 µM
COc1ccc2c(=O)c3cc4ccccc4cc3n(C)c2c1COC(C)=O,7.9 µM,18.5 µM
COc1ccc2c(=O)c3ccccc3n(C)c2c1CO,,13.9 µM
COCc1c(OC)cc(OC)c2c(=O)c3ccccc3n(C)c12,36.2 µM,51.7 µM
